Assay results as given in ChEMBL document CHEMBL1152747, “Synthesis, SAR study and biological evaluation of novel pyrazolo[1,5-a]pyrimidin-7-yl phenyl amides as anti-proliferative agents” (Bioorg Med Chem, 2009).
Activity calls are given as the source filed them. The rule behind the calls is not given here.

Columns and labels:
LoVo [1] = experiment: Antiproliferative activity against human LoVo cells; assay type: functional, cell-based
[2] = Plasma concentration in mouse at 50 mg/kg, po after 1 hr; assay type: ADME, organism-based; design: dose 50 mg/kg, route oral
Procedure, shortened: (§1)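 Nude mice were dosed orally at 50 mg/kg. Blood was sampled at 1 and 4 h, and plasma levels were reported in […].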

[3] = Antiproliferative activity against p21-/- human 80S14 cells; assay type: functional, cell-based
HCT-116 = experiment: Antiproliferative activity against p21+/+ human HCT116 cells; assay type: functional, cell-based
DLD-1 = experiment: Antiproliferative activity against human DLD1 cells; assay type: functional, cell-based
LoVo [4] = experiment: Anticancer activity against human LoVo cells xenografted mouse at 50 mg/kg, po administered 20 days measured on day 21 relative to control; assay type: functional
Procedure, shortened: (§2)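 Female athymic nu/nu mice were given 1×10^7 LoVo cells SC in the flank. Cells were cultured in RPMI with 10% FBS. At 90–120 mg tumour mass (day zero), mice were randomised 5 per group. Tumour mass was calculated as (length×width²)/2 every 7 days and expressed as relative growth versus day zero, treated versus control. Student t-test was run on log relative growth, with significance at p≤0.05.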

SW-620 = experiment: Antiproliferative activity against human SW620 cells; assay type: functional, cell-based
HT-29 = experiment: Antiproliferative activity against human HT-29 cells; assay type: functional, cell-based
[5] = Induction of oligomerization of tubulin
LoVo [6] = experiment: Anticancer activity against human LoVo cells xenografted mouse at 30 mg/kg, po administered 20 days measured on day 21 relative to control; assay type: functional; procedure, shortened: as §2
[7] = Plasma concentration in mouse at 50 mg/kg, po after 4 hrs; assay type: ADME, organism-based; design: dose 50 mg/kg, route oral; procedure, shortened: as §1
[8] = Binding affinity to tubulin
Procedure, shortened: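 Binding was read by the fluorescence change of compound and tubulin tryptophan residues on binding, using unlabelled tubulin with intrinsic tryptophan fluorescence as reporter. KD was derived from this signal.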

Row | SMILES | IC50 [3] | IC50 (HCT-116) | also measured
1 | CC(C)CC(=O)Nc1cc(-c2ccnc3c(C(=O)c4cccs4)cnn23)ccc1F | 89 nM | 3200 nM | IC50 (LoVo [1]): 15 nM; concentration at 1 h [2]: 110 ng/mL; IC50 (DLD-1): 16 nM; T/C (LoVo [4]): 24%; IC50 (SW-620): 15 nM; IC50 (HT-29): 16 nM; Activity [5]: inactive; T/C (LoVo [6]): 57%; concentration at 4 h [7]: 40 ng/mL; Kd [8]: 2500 nM
2 | CC(C)NC(=O)c1cccc(-c2ccnc3c(C(=O)c4cccs4)cnn23)c1 | 680 nM | > 13000 nM | –
3 | CC(C)CC(=O)Nc1cccc(-c2ccnc3c(C(=O)c4cccs4)cnn23)c1 | 140 nM | – | Activity [5]: inactive; Kd [8]: 4300 nM
4 | O=C(Nc1ccccc1)c1cccc(-c2ccnc3c(C(=O)c4cccs4)cnn23)c1 | 310 nM | 5100 nM | –
5 | C/C=C/CNc1cccc(-c2ccnc3c(C(=O)c4cccs4)cnn23)c1 | 430 nM | 3800 nM | –
6 | CC(C)CC(=O)Nc1ccc(Cl)c(-c2ccnc3c(C(=O)c4cccs4)cnn23)c1 | 2800 nM | 20000 nM | –
7 | CC(C)CC(=O)Nc1cncc(-c2ccnc3c(C(=O)c4cccs4)cnn23)c1 | 7600 nM | > 2600 nM | –
8 | COc1ccc(-c2ccnc3c(C(=O)c4cccs4)cnn23)cc1NC(=O)CC(C)C | 6400 nM | 19000 nM | –
9 | CC(C)CC(=O)Nc1cc(-c2ccnc3c(C(=O)c4cccs4)cnn23)ccc1Cl | 430 nM | 8800 nM | –
10 | CC(C)CC(=O)Nc1cc(-c2ccnc3c(C(=O)c4cccs4)cnn23)cs1 | 7800 nM | > 20000 nM | –
11 | Cc1ccc(-c2ccnc3c(C(=O)c4cccs4)cnn23)cc1NC(=O)CC(C)C | 1000 nM | 9200 nM | –
12 | CC(C)CNC(=O)c1cccc(-c2ccnc3c(C(=O)c4cccs4)cnn23)c1 | 400 nM | 5700 nM | IC50 (LoVo [1]): 150 nM; IC50 (DLD-1): 60 nM; IC50 (SW-620): 150 nM; IC50 (HT-29): 150 nM
13 | CC(C)CC(=O)Nc1ccc(-c2ccnc3c(C(=O)c4cccs4)cnn23)s1 | 2000 nM | > 20000 nM | IC50 (LoVo [1]): 680 nM; IC50 (DLD-1): 620 nM; IC50 (SW-620): 760 nM; IC50 (HT-29): 670 nM
14 | CC(C)OC(=O)Nc1cccc(-c2ccnc3c(C(=O)c4cccs4)cnn23)c1 | 51 nM | – | –
15 | CC(C)NC(=O)Nc1cc(-c2ccnc3c(C(=O)c4cccs4)cnn23)ccc1F | 41 nM | 5300 nM | IC50 (LoVo [1]): 11 nM; concentration at 1 h [2]: 14 ng/mL; IC50 (DLD-1): 19 nM; IC50 (SW-620): 12 nM; IC50 (HT-29): 17 nM; concentration at 4 h [7]: 8 ng/mL
16 | CC(C)(C)CCNc1cccc(-c2ccnc3c(C(=O)c4cccs4)cnn23)c1 | 550 nM | 4800 nM | –
17 | O=C(NC1CCCC1)c1cccc(-c2ccnc3c(C(=O)c4cccs4)cnn23)c1 | 390 nM | 6800 nM | –
18 | CC(C)NC(=O)Nc1cccc(-c2ccnc3c(C(=O)c4cccs4)cnn23)c1 | 89 nM | – | –
19 | CC(CC(=O)Nc1cc(-c2ccnc3c(C(=O)c4cccs4)cnn23)ccc1F)C(F)(F)F (stereo unspecified) | 120 nM | 2500 nM | –
20 | CC(C)(C)CC(=O)Nc1cc(-c2ccnc3c(C(=O)c4cccs4)cnn23)ccc1F | 190 nM | 3700 nM | –
21 | CC(C)CCNc1cccc(-c2ccnc3c(C(=O)c4cccs4)cnn23)c1 | 770 nM | 5700 nM | IC50 (LoVo [1]): 81 nM; IC50 (DLD-1): 120 nM; IC50 (SW-620): 110 nM; IC50 (HT-29): 450 nM
22 | CCCCNC(=O)c1cccc(-c2ccnc3c(C(=O)c4cccs4)cnn23)c1 | 340 nM | 5300 nM | –
